Results from PMC7089611 (Febs Letters, 2012).

Key:
[1] = assay type: physicochemical; settings: CD at 220 nm, protein 7 μM, 50 mM Tris–HCl pH 7.5, 150 mM NaCl, 0.1% β‐mercaptoethanol
[2] = Secondary structural content by CD spectroscopy; assay type: physicochemical; settings: 25 °C, protein 5 μM, 50 mM Tris–HCl pH 7.5, 150 mM NaCl, 0.1% β‐mercaptoethanol, CDSSTR
[3] = system: C‐terminal domain of the HCoV‐229E N protein; assay: Sedimentation velocity analytical ultracentrifugation: self-association; assay type: binding; settings: N245–389 in the absence of the C‐terminal tail peptide
Method in brief: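 C-terminal His6-tagged N-protein domain (residues 245–389) was bacterially expressed (1 mM IPTG, 37 °C, 6 h) and purified on Ni–NTA. Runs were at 20 °C and 42,000 rpm, read at 280 nm every 420 s, at 50, 30 and 10 μM protein in 50 mM Tris–HCl pH 7.5, 150 mM NaCl, 0.1% β-mercaptoethanol. Data were fit to a continuous size distribution (0.1–20.0 S).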

B1: N245–370: truncated C‐terminal domain of the HCoV‐229E N protein, extended C‐terminal tail that includes residue 370 (protein)
chain: QKPRWKRQPNDDVTSNVTQCFGPRDLDHNFGSAGVVANGVKAKGYPQFAELVPSTAAMLFDSHIVSKESGNTVVLTFTTRVTVPKDHPHLGKFLEELNAFTREMQQHPLLNPSALEFNPSQTSPAT
modifications: left off: His6, C-terminal, state not stated
melting temperature (Tm) [1]: 36.2 °C | Disordered (random coil) content [2]: 17% | Helix content [2]: 46% | Sheet content [2]: 23% | Turn content [2]: 14%

B2: N245–376: truncated C‐terminal domain of the HCoV‐229E N protein, extended C‐terminal tail that includes residue 376 (protein)
chain: QKPRWKRQPNDDVTSNVTQCFGPRDLDHNFGSAGVVANGVKAKGYPQFAELVPSTAAMLFDSHIVSKESGNTVVLTFTTRVTVPKDHPHLGKFLEELNAFTREMQQHPLLNPSALEFNPSQTSPATAEPVRD
modifications: left off: His6, C-terminal, state not stated
melting temperature (Tm) [1]: 36.7 °C | Disordered (random coil) content [2]: 15% | Helix content [2]: 47% | Sheet content [2]: 22% | Turn content [2]: 16%

B3: N245–382: truncated C‐terminal domain of the HCoV‐229E N protein, extended C‐terminal tail that includes residue 382 (protein)
chain: QKPRWKRQPNDDVTSNVTQCFGPRDLDHNFGSAGVVANGVKAKGYPQFAELVPSTAAMLFDSHIVSKESGNTVVLTFTTRVTVPKDHPHLGKFLEELNAFTREMQQHPLLNPSALEFNPSQTSPATAEPVRDEVSIET
modifications: left off: His6, C-terminal, state not stated
melting temperature (Tm) [1]: above 70 °C | Disordered (random coil) content [2]: 13% | Helix content [2]: 43% | Sheet content [2]: 25% | Turn content [2]: 19%

B4: N245–389: truncated C‐terminal domain of the HCoV‐229E N protein, extended C‐terminal tail that includes residue 389 (protein)
chain: QKPRWKRQPNDDVTSNVTQCFGPRDLDHNFGSAGVVANGVKAKGYPQFAELVPSTAAMLFDSHIVSKESGNTVVLTFTTRVTVPKDHPHLGKFLEELNAFTREMQQHPLLNPSALEFNPSQTSPATAEPVRDEVSIETDIIDEVN
modifications: left off: His6, C-terminal, state not stated
melting temperature (Tm) [1]: above 70 °C | Disordered (random coil) content [2]: 13% | Helix content [2]: 45% | Sheet content [2]: 26% | Turn content [2]: 16% | S-value of dimer ([3]; 20 °C, dimer): approximately 2.85 | S-value of octamer ([3]; 20 °C, octamer): ~7.75 | S-value of tetramer ([3]; 20 °C, tetramer): ~5.30 | molecular mass corresponding to S-value, dimer ([3]; dimer): 31 kDa | molecular mass corresponding to S-value, octamer ([3]; octamer): 131 kDa | molecular mass corresponding to S-value, tetramer ([3]; tetramer): 69 kDa
